# According to ChEMBL document CHEMBL3232920, “Targeting carnitine biosynthesis: discovery of new inhibitors against γ-butyrobetaine hydroxylase” (J Med Chem, 2014):
# Molecular target: T1, Gamma-butyrobetaine dioxygenase (Homo sapiens) (UniProt O75936)
# T1 sequence (whole entry): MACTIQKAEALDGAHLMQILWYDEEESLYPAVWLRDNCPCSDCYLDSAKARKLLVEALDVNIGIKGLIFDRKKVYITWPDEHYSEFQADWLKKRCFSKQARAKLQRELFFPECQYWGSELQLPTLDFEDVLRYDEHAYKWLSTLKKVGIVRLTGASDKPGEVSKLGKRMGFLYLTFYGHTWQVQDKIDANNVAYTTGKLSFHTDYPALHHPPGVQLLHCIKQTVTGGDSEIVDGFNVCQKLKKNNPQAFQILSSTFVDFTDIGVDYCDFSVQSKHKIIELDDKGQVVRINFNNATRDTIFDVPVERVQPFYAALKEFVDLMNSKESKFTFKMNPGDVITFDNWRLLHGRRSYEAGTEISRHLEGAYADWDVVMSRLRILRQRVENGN
# Experiment: Ratio of mildronate IC50 to compound IC50 for human recombinant BBOX
row,SMILES,Ratio IC50
1,CC(CCC(=O)[O-])[N+](C)(C)C (stereo not given),3
2,CN(CCC(=O)[O-])[N+](C)(C)C,3
3,C=C[N+](C)(C)NCCC(=O)[O-],9

# Molecular target: T2, Gamma-butyrobetaine dioxygenase (Homo sapiens, UniProt O75936)
# T2 sequence (O75936 whole entry): T1 sequence (whole entry)
# Experiment: Inhibition of human recombinant BBOX expressed in Saccharomyces cerevisiae AH22 assessed as formation of carnitine from gamma-butyrobetaine preincubated for 15 mins measured after 30 mins by UPLC-MS/MS analysis
# Outline: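 His-tagged BBOX purified by Ni affinity, desalting and Mono Q; tag cut with TEV. Assay (0.2 mL) held 20 mM K phosphate pH 7.0, 20 mM KCl, 3 mM 2-oxoglutarate, 0.25 mM Fe(II), 10 mM ascorbate, catalase and 0.6 μg enzyme. Screen at 100 or 1000 μM, then 6–8 concentrations. GBB 200 μM added after preincubation, 37 °C; stopped with cold acetonitrile/methanol. Logistic-fit IC50, mean ± SD of three experiments.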
row,SMILES,IC50
1,CC[N+](C)(CC)CCCC(=O)[O-],100 µM
2,CCC[N+](C)(C)CCCC(=O)[O-],> 1000 µM
3,C[N+](C)(CCCl)CCCC(=O)O,0.26 µM
4,C[N+](C)(CCCC(=O)[O-])C1CC1,2.1 µM
5,CC(C)[N+](C)(C)NCCC(=O)[O-],> 1000 µM
6,CC[N+](C)(C)CCC[PH](=O)[O-],0.53 µM
7,CC[N+](C)(C)NCCC(=O)[O-],140 µM
8,C[N+]1(CCCC(=O)O)CCCC1,0.49 µM
9,CC[N+](C)(C)N(C)CCC(=O)[O-],7.2 µM
10,C[N+](C)(CCl)CCCC(=O)[O-],268 µM
11,C=CC[N+](C)(C)NCCC(=O)[O-],119 µM
12,C[N+](C)(CCCC(=O)[O-])CC1CCC1,> 1000 µM
13,C#CC[N+](C)(C)CCCC(=O)[O-],1.4 µM
14,C[N+](C)(C)C/C=C/C(=O)[O-],3.8 µM
15,C[N+](C)(C)CCC[PH](=O)[O-],0.52 µM
16,CC[N+](C)(C)CCCC(=O)[O-],3.3 µM
17,C[S+](C)CCCC(=O)[O-],388 µM
18,C[N+](C)(C)CCCP(=O)(O)O,0.1 µM
19,C[N+](C)(CCCC(=O)[O-])C1CCC1,0.81 µM
20,CC(C)[N+](C)(C)CCCC(=O)[O-],5.7 µM
21,C[N+](C)(CCCC(=O)[O-])C1CCCC1,> 1000 µM
22,O=C(O)CCCN1CCCC1,1000 µM
23,C[N+](C)(CI)CCCC(=O)[O-],1000 µM
24,C[N+](C)(C)NCCP(=O)(O)O,117 µM
25,C[N+](C)(CCO)CCCC(=O)[O-],1000 µM

row,SMILES,IC50
1,C[N+](C)(CCCl)NCCC(=O)O,10.2 µM
2,CC(CCC(=O)[O-])[N+](C)(C)C (stereo not given),343 µM
3,C[N+](C)(CBr)CCCC(=O)[O-],> 1000 µM
4,C[N+](C)(C)CC(Cl)CC(=O)O (stereo not given),459 µM
5,CCC[N+](C)(C)N(C)CCC(=O)[O-],3.1 µM
6,CCCC[N+](C)(C)CCCC(=O)[O-],> 1000 µM
7,C#CC[N+](C)(C)NCCC(=O)O,24 µM
8,CCN(CCC(=O)[O-])[N+](C)(C)C,2.8 µM
9,CC[N+](C)(C)CCCS(=O)(=O)[O-] [ETHYL DIMETHYL AMMONIO PROPANE SULFONATE],6.7 µM
10,C=CC[N+](C)(C)CCCC(=O)[O-],2.7 µM
11,C[N+](C)(CCF)CCCC(=O)O,0.61 µM
12,C[N+](C)(C)CCCc1nnn[nH]1,> 1000 µM
13,C[N+](C)(CCCC(=O)[O-])Cc1ccccc1,> 1000 µM
14,C[N+](C)(CCCC(=O)[O-])CC1CC1,> 1000 µM
15,C[N+](C)(CCO)NCCC(=O)[O-],1000 µM
16,C[N+](C)(C)C1CCCC(C(=O)[O-])C1 (stereo not given),> 1000 µM
17,C=C[N+](C)(C)CCCC(=O)[O-],127 µM
18,CC[N+](C)(CC)NCCC(=O)O,> 1000 µM
19,C[N+](C)(C)CCCS(=O)(=O)[O-],1.7 µM
20,C[N+](C)(CCN)NCCC(=O)[O-],> 1000 µM
21,COC[N+](C)(C)CCCC(=O)[O-],> 1000 µM
22,CN(CCC(=O)[O-])[N+](C)(C)C,0.09 µM
23,C=C[N+](C)(C)NCCC(=O)[O-],6.8 µM
24,C[N+](C)(C)NCCS(=O)(=O)[O-],87 µM
25,C[N+](C)(C)CCCCC(=O)[O-],> 1000 µM

# Molecular target: T2, Gamma-butyrobetaine dioxygenase
# Experiment: Binding affinity to purified human BBOX by isothermal titration calorimetry analysis
# Outline: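 Human BBOX, purified and dialyzed, in 50 mM HEPES pH 7.4 with 100 mM KCl; cofactors and ligands dissolved in the same dialysate. N-oxalylglycine replaced 2-oxoglutarate and Ni(II) replaced Fe(II). Enzyme 26–75 μM per subunit. ITC at 25 °C: 0.2 μL first injection (discarded), then 19 × 2.0 μL. Dilution heats subtracted, low-c fitting, ≥3 repeats.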
row,SMILES,Kd
1,CC(CCC(=O)[O-])[N+](C)(C)C (stereo not given),4.1 µM
2,CN(CCC(=O)[O-])[N+](C)(C)C,9.3 µM
